Measurements pooled from the literature.
Compare with care: the assays were run in different laboratories.
Effect on: cell growth or viability

| Structure (SMILES) | cell line | method | time | IC50 [µM] |
| --- | --- | --- | --- | --- |
| Cc1ccc2nc(-c3ccncc3)[nH]c2c1 | human Rhabdomyosarcoma cell | MTT | 48 h | 28.4 |
| Cn1nnc2c(C(=O)N3CCCC3)ncn2c1=O | D54 | resazurin | 7 days | 12 |
| Cc1ccc2nc(-c3ccc([N+](=O)[O-])cc3)n(Cc3ccccc3)c2c1 | human Rhabdomyosarcoma cell | MTT | – | 8.45 |
| O=C(/C=C(O)/C=C/c1ccc[nH]1)/C=C/c1c[nH]c2ccccc12 | CHO-K1 | MTT | 72 h | 11 |
| COc1ccccc1/C=C/CNCC(O)COc1ccc2ccccc2c1 (stereo not shown) | NCI-H1299 | CCK-8 | 72 h | 16.3 |
| COCCCN1C(/C=C/c2cccnc2)=CC(=O)CC1c1cccnc1 (stereo not shown) | CHO-K1 | SRB | 72 h | > 75 |
| COc1ccccc1OCCNCC(O)COc1cccc2[nH]c3ccccc3c12 (stereo not shown) | NCI-H1299 | CCK-8 | 72 h | 32.4 |
| Oc1ccc(Br)cc1-c1nc2ccccc2[nH]1 | human Rhabdomyosarcoma cell | MTT | 48 h | 7.25 |
| COc1cc(Nc2nccc(-c3cnn4nc(OC)ccc34)n2)cc(C(F)(F)F)c1 | OV56 | ATP luminescence | – | 1.4 |
| O=C(Nc1nnc(-c2cc3ccccc3[nH]2)s1)c1cc2c([nH]c3ccccc32)c(-c2ccc(Cl)cc2)n1 | HL-60 | MTT | 72 h | 9.31 |
| CCOc1ccc(-c2nc3ccccc3n2Cc2ccccc2)cc1 | human Rhabdomyosarcoma cell | MTT | – | 48.6 |
| O=C(/C=C(O)/C=C/c1ccc[nH]1)/C=C/c1ccc[nH]1 | CHO-K1 | MTT | 72 h | 6.9 |
| COc1cc(C(=O)c2csc(-c3ccccc3)n2)cc(OC)c1OC | B16-F1 | SRB | – | 0.019 |
| c1ccc2[nH]c(-c3ccc4c(c3)OCO4)nc2c1 | human Rhabdomyosarcoma cell | MTT | 48 h | > 100 |
| CCCNc1nc(NCCC)nc(Nc2ccc(Br)cc2)n1 | SK-BR-3 | SRB | 72 h | 22.5 |
| C(=C\c1c[nH]c2ccccc12)/c1cc(/C=C/c2cccs2)[nH]n1 | CHO-K1 | MTT | 72 h | 0.9 |
| O=C(/C=C(/C=C/c1cccnc1)NCCCO)/C=C/c1cccnc1 | CHO-K1 | MTT | 72 h | > 75 |
| Nc1ccc(-c2nc3cnccn3c2N)cc1 | Vero | MTT | 48 h | 96 |
| c1ccc2[nH]c(-c3ccncc3)nc2c1 | human Rhabdomyosarcoma cell | MTT | 48 h | 31.2 |
| COc1cc(/C=C/C(=O)/C=C(O)/C=C/c2cccc3cnccc23)ccc1O | CHO-K1 | SRB | 72 h | 32.6 |
| COc1cccc(-c2nc3ccc(C)cc3[nH]2)c1 | human Rhabdomyosarcoma cell | MTT | 48 h | 22.3 |
| COc1cc(/C=C/C(=O)/C=C(O)/C=C/c2ccnc3ccccc23)ccc1O | CHO-K1 | MTT | 72 h | 22.3 |
| Cc1[nH]c(/C=C2\C(=O)Nc3ccc(S(=O)(=O)N(C)c4cccc(Cl)c4)cc32)c(C)c1C(=O)N1CCN(C)CC1 | Rh30 | – | 72 h | 4.7 |
| COc1cccc2c1C(=O)c1c(O)c3c(c(O)c1C2=O)C[C@@](O)(C(=O)CO)C[C@@H]3O[C@H]1C[C@H](N)[C@H](O)[C@H](C)O1 | CHO-K1 | SRB | 72 h | 2.4 |
| CC(=O)O[C@@]12CO[C@@H]1C[C@H](O)[C@@]1(C)C(=O)[C@H](O)C3=C(C)[C@@H](OC(=O)[C@H](O)[C@@H](NC(=O)OC(C)(C)C)c4ccccc4)C[C@@](O)([C@@H](OC(=O)c4ccccc4)[C@H]21)C3(C)C | MDA-MB-436 | ATP luminescence | 72 h | 0.0037 |
